Test results reported in publication PMC9055496 (RSC Advances, 2020).
“Also recorded” adds a separate entry of the source. Read-outs that look alike come from different tables or passages of the source.

What was measured:
[1] = Urinary excretion of unchanged drug in rats after a single oral dose; assay type: in vivo, Sprague-Dawley rats; conditions: rat; for Time period of highest urinary excretion ratio: oral 50 mg kg^−1; for Cumulative amount in urine: n = 5, mean ± SD; for Cumulative urinary excretion, share of the total dose: oral 50 mg kg^−1, during 48 h, unchanged drug
Summary of the method: (§1)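 Male Sprague-Dawley rats (220 ± 20 g), fasted 12 h, given 50 mg kg−1 by gavage in 0.5% CMC-Na (n = 5/group). Urine and feces were collected in metabolic cages at intervals to 48 h; feces were air-dried, weighed and homogenised in saline. Bile-duct-cannulated rats (ether anaesthesia) were dosed after recovery, with bile collected every 2 h to 12 h. Unchanged drug was measured by UHPLC-MS/MS (positive ESI MRM, internal standard; LLOQ 0.005 μg mL−1).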

[2] = Fecal excretion of unchanged drug in rats after a single oral dose; assay type: in vivo, Sprague-Dawley rats; conditions: rat; for Time period of highest fecal excretion ratio: oral 50 mg kg^−1; for Cumulative amount in feces: n = 5, mean ± SD; for Accumulative fecal excretion, share of the total dose: unchanged drug
Summary of the method: as §1

[3] = assay type: in vivo, Sprague-Dawley rats; conditions: for Cumulative amount in bile: bile duct cannulated rat, n = 5, mean ± SD; for Cumulative biliary excretion, share of the dose: rat, oral 50 mg kg^−1, during 12 h, unchanged drug
Summary of the method: as §1

[4] = Total cumulative excretion in three routes; assay type: in vivo, Sprague-Dawley rats; conditions: rat, oral 50 mg kg^−1, unchanged drug
Summary of the method: as §1

[5] = assay type: in vivo, Sprague-Dawley rats; conditions: for Number of metabolites detected and tentatively identified: rat bile, urine, plasma and feces, oral 100 mg kg^−1; for Metabolic stability, comparison in words: rat in vivo metabolite profile, HFBA vs HPABA, R-HFBA vs S-HFBA
Summary of the method: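 Fasted male Sprague-Dawley rats (n = 5/group) received a single 100 mg kg−1 gavage in 0.5% CMC-Na. Urine and feces were collected 0–24 h in metabolic cages, heparinised plasma at 0.5, 3 and 6 h, and bile 0–12 h from bile-duct-catheterised rats. Feces were powdered and sonicated in methanol for 30 min. Analysis was by UHPLC-FT-ICR-MS, positive ESI, m/z 50–1000, with MS/MS at 10 eV.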

[6] = cited from earlier work
[7] = cited from earlier work; remark: listed apart in the source
[8] = cited from earlier work; remark: listed apart in the source
[9] = cited from earlier work; remark: listed apart in the source
[10] = rats, oral (oral or intravenous) administration of each enantiomer

Time period of highest urinary excretion ratio [1] [h] | Cumulative amount in urine ([1]; oral 50 mg kg^−1, 2 h) [µg] | Cumulative amount in urine ([1]; oral 50 mg kg^−1, 4 h) [µg] | Cumulative amount in urine ([1]; oral 50 mg kg^−1, 6 h) [µg] | Cumulative amount in urine ([1]; oral 50 mg kg^−1, 8 h) [µg] | Cumulative amount in urine ([1]; oral 50 mg kg^−1, 10 h) [µg] | Cumulative amount in urine ([1]; oral 50 mg kg^−1, 12 h) [µg] | Cumulative amount in urine ([1]; oral 50 mg kg^−1, 24 h) [µg] | Cumulative amount in urine ([1]; oral 50 mg kg^−1, 36 h) [µg] | Cumulative amount in urine ([1]; oral 50 mg kg^−1, 48 h) [µg] | Cumulative urinary excretion, share of the total dose [1] [%] | Time period of highest fecal excretion ratio [2] [h] | Cumulative amount in feces ([2]; oral 50 mg kg^−1, 2 h) [µg] | Cumulative amount in feces ([2]; oral 50 mg kg^−1, 4 h) [µg] | Cumulative amount in feces ([2]; oral 50 mg kg^−1, 6 h) [µg] | Cumulative amount in feces ([2]; oral 50 mg kg^−1, 8 h) [µg] | Cumulative amount in feces ([2]; oral 50 mg kg^−1, 10 h) [µg] | Cumulative amount in feces ([2]; oral 50 mg kg^−1, 12 h) [µg] | Cumulative amount in feces ([2]; oral 50 mg kg^−1, 24 h) [µg] | Number of metabolites detected and tentatively identified [5] | SMILES | also measured
0 to 2 | 1831 ± 253 | 2525 ± 285 | 2713 ± 185 | 3098 ± 279 | 3249 ± 294 | 3313 ± 319 | 3413 ± 251 | 3469 ± 216 | 3489 ± 225 | 31.7 | 10 to 12 | 5.800 ± 7.70 | 17.60 ± 18.9 | 89.90 ± 80.3 | 791.6 ± 519 | 1604 ± 459 | 2470 ± 203 | 2764 ± 248 | 8 | CC(O)C(=O)Nc1ccc(C(F)(F)F)cc1C(=O)O (stereo not shown) [S-HFBA, 2-(2-Hydroxypropanamido)-5-trifluoromethyl benzoic acid] | Cumulative amount in feces ([2]; oral 50 mg kg^−1, 36 h): 2878 ± 213 µg; Cumulative amount in feces ([2]; oral 50 mg kg^−1, 48 h): 2944 ± 252 µg; Accumulative fecal excretion, share of the total dose ([2]; oral 50 mg kg^−1, 48 h): 26.8%; Cumulative amount in bile ([3]; oral 50 mg kg^−1, 2 h): 170.8 ± 14.1 µg; Cumulative amount in bile ([3]; oral 50 mg kg^−1, 4 h): 515.4 ± 77.5 µg; Cumulative amount in bile ([3]; oral 50 mg kg^−1, 6 h): 571.8 ± 95.4 µg; Cumulative amount in bile ([3]; oral 50 mg kg^−1, 8 h): 652.9 ± 50.7 µg; Cumulative amount in bile ([3]; oral 50 mg kg^−1, 10 h): 745.6 ± 57.7 µg; Cumulative amount in bile ([3]; oral 50 mg kg^−1, 12 h): 817.0 ± 90.9 µg; Cumulative biliary excretion, share of the dose [3]: 7.4%; Total cumulative excretion in three routes, share of the dose [4]: 58.5%; Anti-inflammatory activity compared with aspirin [6]: superior to aspirin; Antiplatelet aggregation activity compared with aspirin [7]: superior to aspirin; Gastrointestinal toxicity compared with aspirin [8]: less
0 to 2 | 2747 ± 332 | 3149 ± 292 | 3309 ± 457 | 3894 ± 504 | 4010 ± 450 | 4117 ± 435 | 4333 ± 518 | 4394 ± 485 | 4425 ± 478 | 40.2 | 6 to 8 | 6.300 ± 1.60 | 11.00 ± 3.50 | 254.1 ± 400 | 1216 ± 518 | 1980 ± 512 | 2362 ± 629 | 2687 ± 598 | 7 | CC(O)C(=O)Nc1ccc(C(F)(F)F)cc1C(=O)O (stereo not shown) [R-HFBA, 2-(2-Hydroxypropanamido)-5-trifluoromethyl benzoic acid] | Cumulative amount in feces ([2]; oral 50 mg kg^−1, 36 h): 2782 ± 635 µg; Cumulative amount in feces ([2]; oral 50 mg kg^−1, 48 h): 2817 ± 626 µg; Accumulative fecal excretion, share of the total dose ([2]; oral 50 mg kg^−1, 48 h): 25.6%; Cumulative amount in bile ([3]; oral 50 mg kg^−1, 2 h): 185.3 ± 8.20 µg; Cumulative amount in bile ([3]; oral 50 mg kg^−1, 4 h): 531.7 ± 95.4 µg; Cumulative amount in bile ([3]; oral 50 mg kg^−1, 6 h): 783.1 ± 56.6 µg; Cumulative amount in bile ([3]; oral 50 mg kg^−1, 8 h): 925.9 ± 68.1 µg; Cumulative amount in bile ([3]; oral 50 mg kg^−1, 10 h): 1075 ± 62.6 µg; Cumulative amount in bile ([3]; oral 50 mg kg^−1, 12 h): 1239 ± 54.6 µg; Cumulative biliary excretion, share of the dose [3]: 11.3%; Total cumulative excretion in three routes, share of the dose [4]: 65.8%; Metabolic stability, comparison in words [5]: more metabolically stable than S-HFBA; AUC compared with S-HFBA [9, 10]: greater; also recorded: larger; Clearance (CL) compared with S-HFBA [9, 10]: significantly lower; t1/2 compared with S-HFBA [9, 10]: greater; also recorded: longer; Anti-inflammatory activity compared with aspirin [6]: superior to aspirin; Antiplatelet aggregation activity compared with aspirin [7]: superior to aspirin; Gastrointestinal toxicity compared with aspirin [8]: less
 |  |  |  |  |  |  |  |  |  |  |  |  |  |  |  |  |  |  | 8 | CC(O)C(=O)Nc1ccc(C(F)(F)F)cc1C(=O)O (stereo not shown) [HFBA, 2-(2-Hydroxypropanamido)-5-trifluoromethyl benzoic acid] | Metabolic stability, comparison in words [5]: more metabolically stable than HPABA; Bioavailability compared with HPABA [9]: better; Half-life compared with HPABA [9]: longer
